≈ marks a conversion by molar mass, not a printed value.
Assays:
[1] = Antifungal activity against Fusarium oxysporum NCIM 1332 by standard agar method; assay type: functional
How it was run: (§1)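 MICs determined by standard agar method; DMSO as solvent control.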

[2] = system: Bacillus subtilis; assay: Growth inhibition of Bacillus subtilis NCIM 2079 at 3 ug/ml measured after 12 hrs relative to control; assay type: functional; conditions: NCIM 2079, 12 h, read-out: GI
How it was run: (§2)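 Bacteria grown in LB at 37 °C and 180 rpm to OD 1. Compounds added to wells, then 0.1% inoculum of 1 OD culture (620 nm). Growth read as OD at 620 nm after 8 h for gram-negative and after 12 h for gram-positive strains.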

[3] = system: Escherichia coli; assay: Growth inhibition of Escherichia coli NCIM 2688 at 10 ug/ml measured after 8 hrs relative to control; assay type: functional; conditions: NCIM 2688, 8 h, read-out: GI; how it was run: as §2
[4] = system: Escherichia coli; assay: Growth inhibition of Escherichia coli NCIM 2688 at 3 ug/ml measured after 8 hrs relative to control; assay type: functional; conditions: NCIM 2688, 8 h, read-out: GI; how it was run: as §2
[5] = system: Pseudomonas fluorescens; assay: Growth inhibition of Pseudomonas fluorescens NCIM 2036 at 10 ug/ml measured after 8 hrs relative to control; assay type: functional; conditions: NCIM 2036, 8 h, read-out: GI; how it was run: as §2
[6] = system: Pseudomonas fluorescens; assay: Growth inhibition of Pseudomonas fluorescens NCIM 2036 at 3 ug/ml measured after 8 hrs relative to control; assay type: functional; conditions: NCIM 2036, 8 h, read-out: GI; how it was run: as §2
[7] = system: Staphylococcus aureus; assay: Antibacterial activity against of Staphylococcus aureus NCIM 2010 measured after 12 hrs; assay type: functional; conditions: NCIM 2010, 12 h; how it was run: as §2
[8] = system: Bacillus subtilis; assay: Antibacterial activity against Bacillus subtilis NCIM 2079 measured after 12 hrs; assay type: functional; conditions: NCIM 2079, 12 h; how it was run: as §2
[9] = system: Mycobacterium tuberculosis; assay: Growth inhibition of Mycobacterium tuberculosis H37Ra ATCC 25177 at active stage at 100 ug/ml measured after 8 days by XTT dye based two fold dilution method relative to control; assay type: functional; conditions: H37Ra ATCC 25177, 192 h, read-out: GI
How it was run: (§3)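 MTB H37Ra was grown in Dubos medium, then exposed in Mycobacterium pheli minimal medium (pH 6.6) to compounds dissolved in DMSO. The assay ended on day 8 (active) or day 12 (dormant). Viable cells were measured by XTT reduction menadione assay at 470 nm, blank-corrected, relative to vehicle control. Triplicates were expressed as mean ± SD. MIC came from dose-response curves.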

[10] = system: Mycobacterium tuberculosis; assay: Growth inhibition of Mycobacterium tuberculosis H37Ra ATCC 25177 at active stage at 3.13 ug/ml measured after 8 days by XTT dye based two fold dilution method relative to control; assay type: functional; conditions: H37Ra ATCC 25177, 192 h, read-out: GI; how it was run: as §3
[11] = system: Mycobacterium tuberculosis; assay: Growth inhibition of Mycobacterium tuberculosis H37Ra ATCC 25177 at dormant stage at 50 ug/ml measured after 12 days by XTT dye based two fold dilution method relative to control; assay type: functional; conditions: H37Ra ATCC 25177, 288 h, read-out: GI; how it was run: as §3
[12] = system: Mycobacterium tuberculosis; assay: Growth inhibition of Mycobacterium bovis BCG ATCC 35743 at dormant stage at 100 ug/ml measured after 12 days by nitrate reductase dye based two fold dilution method relative to control; assay type: functional; conditions: BCG str. ATCC 35743, 288 h, read-out: GI
How it was run: (§4)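 M. bovis BCG was grown in Dubos medium and assayed in Mycobacterium pheli minimal medium (pH 6.6), with compounds from DMSO stocks. Incubation lasted 8 days for active and 12 days for dormant cultures. Viability was read by nitrate reductase at 540 nm against cell-free blanks, with vehicle set as 100% growth. Primary screen was at 30, 10 and 3 µg/ml, in triplicate, mean ± SD. MIC was taken from dose-response curves.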

[13] = system: Mycobacterium tuberculosis; assay: Growth inhibition of Mycobacterium bovis BCG ATCC 35743 at dormant stage at 25 ug/ml measured after 12 days by nitrate reductase dye based two fold dilution method relative to control; assay type: functional; conditions: BCG str. ATCC 35743, 288 h, read-out: GI; how it was run: as §4
[14] = system: Mycobacterium tuberculosis; assay: Growth inhibition of Mycobacterium bovis BCG ATCC 35743 at dormant stage at 3.13 ug/ml measured after 12 days by nitrate reductase dye based two fold dilution method relative to control; assay type: functional; conditions: BCG str. ATCC 35743, 288 h, read-out: GI; how it was run: as §4
[15] = system: Mycobacterium tuberculosis; assay: Growth inhibition of Mycobacterium bovis BCG ATCC 35743 at dormant stage at 1.56 ug/ml measured after 12 days by nitrate reductase dye based two fold dilution method relative to control; assay type: functional; conditions: BCG str. ATCC 35743, 288 h, read-out: GI; how it was run: as §4
[16] = system: Mycobacterium tuberculosis; assay: Growth inhibition of Mycobacterium bovis BCG ATCC 35743 at active stage at 100 ug/ml measured after 8 days by nitrate reductase dye based two fold dilution method relative to control; assay type: functional; conditions: BCG str. ATCC 35743, 192 h, read-out: GI
[17] = system: Mycobacterium tuberculosis; assay: Growth inhibition of Mycobacterium bovis BCG ATCC 35743 at active stage at 25 ug/ml measured after 8 days by nitrate reductase dye based two fold dilution method relative to control; assay type: functional; conditions: BCG str. ATCC 35743, 192 h, read-out: GI; how it was run: as §4
[18] = system: Mycobacterium tuberculosis; assay: Growth inhibition of Mycobacterium bovis BCG ATCC 35743 at active stage at 6.25 ug/ml measured after 8 days by nitrate reductase dye based two fold dilution method relative to control; assay type: functional; conditions: BCG str. ATCC 35743, 192 h, read-out: GI; how it was run: as §4
[19] = system: Mycobacterium tuberculosis; assay: Growth inhibition of Mycobacterium bovis BCG ATCC 35743 at active stage at 3.13 ug/ml measured after 8 days by nitrate reductase dye based two fold dilution method relative to control; assay type: functional; conditions: BCG str. ATCC 35743, 192 h, read-out: GI; how it was run: as §4
[20] = system: Mycobacterium tuberculosis; assay: Growth inhibition of Mycobacterium bovis BCG ATCC 35743 at active stage at 0.78 ug/ml measured after 8 days by nitrate reductase dye based two fold dilution method relative to control; assay type: functional; conditions: BCG str. ATCC 35743, 192 h, read-out: GI; how it was run: as §4
[21] = system: Mycobacterium tuberculosis; assay: Growth inhibition of Mycobacterium bovis BCG ATCC 35743 at dormant stage at 30 ug/ml measured after 12 days by nitrate reductase dye based two fold dilution method relative to control; assay type: functional; conditions: BCG str. ATCC 35743, 288 h, read-out: GI; how it was run: as §4
[22] = system: Mycobacterium tuberculosis; assay: Growth inhibition of Mycobacterium bovis BCG ATCC 35743 at dormant stage at 10 ug/ml measured after 12 days by nitrate reductase dye based two fold dilution method relative to control; assay type: functional; conditions: BCG str. ATCC 35743, 288 h, read-out: GI; how it was run: as §4
[23] = system: Mycobacterium tuberculosis; assay: Growth inhibition of Mycobacterium tuberculosis H37Ra ATCC 25177 at dormant stage measured after 12 days by XTT dye based two fold dilution method; assay type: functional; conditions: H37Ra ATCC 25177, 288 h; how it was run: as §3
[24] = system: Mycobacterium tuberculosis; assay: Growth inhibition of Mycobacterium tuberculosis H37Ra ATCC 25177 at active stage measured after 8 days by XTT dye based two fold dilution method; assay type: functional; conditions: H37Ra ATCC 25177, 192 h; how it was run: as §3
[25] = system: Candida albicans; assay: Antifungal activity against Candida albicans NCIM 3471 by standard agar method; assay type: functional; how it was run: as §1
[26] = Antifungal activity against Cryptococcus neoformans NCIM 576 by standard agar method; assay type: functional; how it was run: as §1
[27] = Cytotoxicity against human THP1 cells assessed as growth inhibition at 100 ug/ml measured after 48 hrs by MTT assay relative to control; assay type: toxicity, cell-based, THP-1; conditions: read-out: GI
How it was run: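 MTT assay with 48 h compound exposure. THP-1 macrophages made by 24 h PMA treatment. Each concentration tested in triplicate in one experiment. % cytotoxicity = (control−test)/(control−blank)×100, with control = cells + DMSO and blank = medium without cells. IC50 from % survival versus concentration plots.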

[28] = Cytotoxicity against human PANC1 cells measured after 48 hrs by MTT assay; assay type: toxicity, cell-based, PANC-1
[29] = Selectivity index, ratio of GI50 for human THP1 cells to MIC for Mycobacterium tuberculosis H37Ra ATCC 25177 at dormant stage; assay type: toxicity, cell-based, THP-1; conditions: read-out: Selectivity Index
How it was run: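 SI is the cell-line GI50 divided by the dormant-stage mycobacterial MIC. […] THP-1 macrophages were PMA-differentiated for 24 h.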

COc1ccc2nc(Cl)c(/C=C3\SC(=S)NC3=O)cc2c1
MIC [1]: 125 µg/mL (≈ 371 µM)
inhibition of growth at 3 µg/mL [2]: 1.79%
inhibition of growth at 10 µg/mL [3]: -36.1%
inhibition of growth at 3 µg/mL [4]: 3.11%
inhibition of growth at 10 µg/mL [5]: 81.8%
inhibition of growth at 3 µg/mL [6]: 76.2%
MIC [7]: 7.86 µg/mL (≈ 23.3 µM)
MIC [8]: > 30 µg/mL
inhibition of growth at 100 µg/mL [9]: 90.3%
inhibition of growth at 3.13 µg/mL [10]: 38.4%
inhibition of growth at 50 µg/mL [11]: 90.5%
inhibition of growth at 100 µg/mL [12]: 97.7%
inhibition of growth at 25 µg/mL [13]: 81.6%
inhibition of growth at 3.13 µg/mL [14]: -4.93%
inhibition of growth at 1.56 µg/mL [15]: -28.8%
inhibition of growth at 100 µg/mL [16]: 86.3%
inhibition of growth at 25 µg/mL [17]: 88.2%
inhibition of growth at 6.25 µg/mL [18]: 95.7%
inhibition of growth at 3.13 µg/mL [19]: 14.9%
inhibition of growth at 0.78 µg/mL [20]: -67.9%
inhibition of growth at 30 µg/mL [21]: -6.75%
inhibition of growth at 10 µg/mL [22]: -14%
IC50 [23]: 3.3 µg/mL (≈ 9.8 µM)
IC90 [23]: 4.7 µg/mL (≈ 14 µM)
IC50 [24]: 6.9 µg/mL (≈ 20.5 µM)
IC90 [24]: 14.3 µg/mL (≈ 42.5 µM)
MIC [25]: 150 µg/mL (≈ 445 µM)
MIC [26]: 100 µg/mL (≈ 297 µM)
inhibition at 48 h, 100 ug/ml [27]: 26.3%
GI50 at 48 h [28]: > 100 µg/mL
selectivity ratio [29]: 20.8

O=C1NC(=S)S/C1=C\c1cc2cc(F)ccc2nc1Cl
MIC [1]: 25 µg/mL (≈ 77 µM)
inhibition of growth at 3 µg/mL [2]: -6.11%
inhibition of growth at 10 µg/mL [3]: 27.5%
inhibition of growth at 3 µg/mL [4]: 18.9%
inhibition of growth at 10 µg/mL [5]: 54.6%
inhibition of growth at 3 µg/mL [6]: 29.3%
MIC [7]: 22.6 µg/mL (≈ 69.7 µM)
MIC [8]: > 30 µg/mL
inhibition of growth at 100 µg/mL [9]: 101%
inhibition of growth at 3.13 µg/mL [10]: 52.6%
inhibition of growth at 50 µg/mL [11]: 110%
inhibition of growth at 100 µg/mL [12]: 98.5%
inhibition of growth at 25 µg/mL [13]: 100%
inhibition of growth at 3.13 µg/mL [14]: 25.5%
inhibition of growth at 1.56 µg/mL [15]: -2.98%
inhibition of growth at 100 µg/mL [16]: 97.7%
inhibition of growth at 25 µg/mL [17]: 99%
inhibition of growth at 6.25 µg/mL [18]: 99.5%
inhibition of growth at 3.13 µg/mL [19]: 71.3%
inhibition of growth at 0.78 µg/mL [20]: -54.6%
inhibition of growth at 30 µg/mL [21]: 76.5%
inhibition of growth at 10 µg/mL [22]: 16.9%
IC50 [23]: 5.1 µg/mL (≈ 15.7 µM)
IC90 [23]: 18 µg/mL (≈ 55.4 µM)
MIC [25]: 50 µg/mL (≈ 154 µM)
MIC [26]: 25 µg/mL (≈ 77 µM)
inhibition at 48 h, 100 ug/ml [27]: 26.3%
GI50 at 48 h [28]: > 100 µg/mL
selectivity ratio [29]: 5.6

O=C(O)CN1C(=O)/C(=C/c2cc3cc(F)ccc3nc2Cl)SC1=S
MIC [1]: 25 µg/mL (≈ 65.3 µM)
inhibition of growth at 3 µg/mL [2]: -1.39%
inhibition of growth at 10 µg/mL [3]: -8.65%
inhibition of growth at 3 µg/mL [4]: -2.27%
inhibition of growth at 10 µg/mL [5]: 1.08%
inhibition of growth at 3 µg/mL [6]: 6.76%
MIC [7]: > 30 µg/mL
MIC [8]: > 30 µg/mL
inhibition of growth at 100 µg/mL [9]: 100%
inhibition of growth at 3.13 µg/mL [10]: -12.6%
inhibition of growth at 50 µg/mL [11]: 83.2%
inhibition of growth at 100 µg/mL [12]: 98.2%
inhibition of growth at 25 µg/mL [13]: 99.8%
inhibition of growth at 3.13 µg/mL [14]: 99.5%
inhibition of growth at 1.56 µg/mL [15]: 99.4%
inhibition of growth at 30 µg/mL [21]: 28.2%
inhibition of growth at 10 µg/mL [22]: 43.1%
IC50 [23]: > 30 µg/mL
IC90 [23]: > 30 µg/mL
IC50 [24]: > 30 µg/mL
IC90 [24]: > 30 µg/mL
MIC [25]: 50 µg/mL (≈ 131 µM)
MIC [26]: 25 µg/mL (≈ 65.3 µM)
inhibition at 48 h, 100 ug/ml [27]: 27.6%
GI50 at 48 h [28]: > 100 µg/mL

Source: ChEMBL document CHEMBL3877264, “Quinolidene-rhodanine conjugates: Facile synthesis and biological evaluation” (Eur J Med Chem, 2017)
